Laboratory results reported in ChEMBL document CHEMBL2034813, “2-(Alkyl/aryl)amino-6-benzylpyrimidin-4(3H)-ones as inhibitors of wild-type and mutant HIV-1: enantioselectivity studies” (J Med Chem, 2012).
Calls of active or inactive are those of the source. The rule behind the calls is not given here.

Tests used:
[1] = test system: Human immunodeficiency virus type 1 reverse transcriptase (Human immunodeficiency virus 1), Q72547 [K103N]
[2] = test system: Human immunodeficiency virus 1; test: Antiviral activity against HIV1 harboring reverse transcriptase K103N mutant infected in human MT4 cells assessed as inhibition of virus-induced cytopathic effect after 5 days by MTT assay; assay type: functional, organism-based; settings: Human immunodeficiency virus 1, MT4, 120 h
[3] = test system: Human immunodeficiency virus type 1 reverse transcriptase (Human immunodeficiency virus 1), Q72547 [L100I]
[4] = target: Human immunodeficiency virus type 1 reverse transcriptase (Human immunodeficiency virus 1) (UniProt Q72547)
[5] = test system: Human immunodeficiency virus type 1 reverse transcriptase (Human immunodeficiency virus 1), Q72547 [Y181I]
[6] = Selectivity index, ratio of CC50 for human MT4 cells to EC50 for wild type HIV1 NL4-3; assay type: toxicity, cell-based; settings: read-out: Ratio CC50/EC50
[7] = test system: Human immunodeficiency virus 1; test: Resistance ratio of ID50 for HIV1 reverse transcriptase V106A mutant to ID50 HIV1 wild type reverse transcriptase
[8] = test system: Human immunodeficiency virus 1; test: Antiviral activity against HIV1 harboring reverse transcriptase Y188L mutant infected in human MT4 cells assessed as inhibition of virus-induced cytopathic effect after 5 days by MTT assay; assay type: functional, organism-based; settings: Human immunodeficiency virus 1, MT4, 120 h
[9] = test system: Human immunodeficiency virus 1; test: Resistance ratio of ID50 for HIV1 reverse transcriptase Y181I mutant to ID50 HIV1 wild type reverse transcriptase
[10] = test system: Human immunodeficiency virus 1; test: Resistance ratio of ID50 for HIV1 reverse transcriptase L100I mutant to ID50 HIV1 wild type reverse transcriptase
[11] = test system: Human immunodeficiency virus 1; test: Resistance ratio of EC50 for HIV1 harboring reverse transcriptase Y181C mutant to EC50 for wild type HIV1 NL4-3; assay type: functional
Method in brief: (§1)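 MT-4 cells, MTT read-out of HIV-induced cytopathic effect; fold resistance calculated as EC50 against the drug-resistant strain divided by EC50 against WT NL4-3; EC50 values are means ± SD from at least three experiments.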

[12] = test system: Human immunodeficiency virus type 1 reverse transcriptase (Human immunodeficiency virus 1), Q72547 [V106A]
[13] = Cytotoxicity against human MT4 cells after 5 days by MTT assay; assay type: cell-based
Method in brief: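 Noninfected lymphoid MT-4 cells were exposed to compound. […] Values are means ± SD from at least three experiments.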

[14] = test system: Human immunodeficiency virus 1; test: Resistance ratio of EC50 for HIV1 harboring reverse transcriptase K103N mutant to EC50 for wild type HIV1 NL4-3; assay type: functional
Method in brief: as §1

[15] = test system: Human immunodeficiency virus 1; test: Antiviral activity against wild type HIV1 NL4-3 infected in human MT4 cells assessed as inhibition of virus-induced cytopathic effect after 5 days by MTT assay; assay type: functional, organism-based; settings: Human immunodeficiency virus 1, NL4-3, MT4, 120 h
Method in brief: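 Lymphoid MT-4 cells infected with wild-type HIV-1 NL4-3. […] Values are means ± SD from at least three experiments.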

[16] = test system: Human immunodeficiency virus 1; test: Resistance ratio of ID50 for HIV1 reverse transcriptase Y188L mutant to ID50 HIV1 wild type reverse transcriptase
[17] = test system: Human immunodeficiency virus 1; test: Resistance ratio of EC50 for HIV1 harboring reverse transcriptase Y188L mutant to EC50 for wild type HIV1 NL4-3; assay type: functional
Method in brief: as §1

[18] = test system: Human immunodeficiency virus 1; test: Antiviral activity against HIV1 harboring reverse transcriptase Y181C mutant infected in human MT4 cells assessed as inhibition of virus-induced cytopathic effect after 5 days by MTT assay; assay type: functional, organism-based; settings: Human immunodeficiency virus 1, MT4, 120 h
[19] = test system: Human immunodeficiency virus 1; test: Resistance ratio of ID50 for HIV1 reverse transcriptase K103N mutant to ID50 HIV1 wild type reverse transcriptase
[20] = target: Human immunodeficiency virus type 1 reverse transcriptase (Human immunodeficiency virus 1) (UniProt Q72547); test: Noncompetitive inhibition of HIV1 wild type reverse transcriptase using varying concentration of [3H]dTTP by steady state kinetic analysis
Method in brief: (§2)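 Recombinant RT (WT or K103N), RNA-dependent DNA polymerase activity with poly(rA)/oligo(dT) 10:1 and [3H]-dTTP (1 Ci/mmol), 8% final DMSO; steady-state kinetics at fixed inhibitor concentrations, one substrate (nucleic acid or nucleotide) varied while the other kept saturating.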

[21] = test system: Human immunodeficiency virus type 1 reverse transcriptase (Human immunodeficiency virus 1), Q72547 [K103N]; test: Noncompetitive inhibition of HIV1 reverse transcriptase K103N mutant using varying concentration of varying polyrA/oligodT by steady state kinetic analysis
Method in brief: as §2

[22] = target: Human immunodeficiency virus type 1 reverse transcriptase (Human immunodeficiency virus 1) (UniProt Q72547); test: Noncompetitive inhibition of HIV1 wild type reverse transcriptase using varying concentration of varying polyrA/oligodT by steady state kinetic analysis
Method in brief: as §2

[23] = test system: Human immunodeficiency virus type 1 reverse transcriptase (Human immunodeficiency virus 1), Q72547 [K103N]; test: Noncompetitive inhibition of HIV1 reverse transcriptase K103N mutant using varying concentration of [3H]dTTP by steady state kinetic analysis
Method in brief: as §2

[24] = Ratio of TMC120 CC50 to compound CC50 for human MT4 cells; assay type: ADME, cell-based

SMILES	ID50 [1] [nM]	EC50 [2] [nM]	ID50 [3] [nM]	ID50 [4] [nM]	ID50 [5] [nM]	selectivity ratio [6]	Ratio [7]	EC50 [8] [nM]	Ratio [9]	Ratio [10]	Ratio EC50 [11]	ID50 [12] [nM]	CC50 at 120 h [13] [nM]	Ratio EC50 [14]	EC50 [15] [nM]	Ratio [16]	Ratio EC50 [17]	EC50 [18] [nM]	Ratio [19]	further results
CCCN(C)c1nc(C(C)c2c(F)cccc2F)c(C)c(=O)[nH]1 (racemic)	174	16.5	177	30	1260	> 41000	0.6	49	40	6	9	19	> 78000	9	1.9	50	26	17	6	
Cc1cc(C)c(Nc2ccnc(Nc3ccc(C#N)cc3)n2)c(C)c1 [DAPIVIRINE]													3000		0.6					
O=C1Nc2ccc(Cl)cc2[C@@](C#CC2CC2)(C(F)(F)F)O1 [EFAVIRENZ]													3200		7.3			10		
CCCN(C)c1nc([C@H](C)c2c(F)cccc2F)c(C)c(=O)[nH]1	96	11	96	2	450	58000	1.5	28	200	50	10	3	75000	8	1.3	100	22	13	48	inhibition [20]: Active; inhibition [21]: Active; inhibition [22]: Active; inhibition [23]: Active
Cc1ccnc2c1NC(=O)c1cccnc1N2C1CC1 [NEVIRAPINE]						58		> 7500	87				7500	47				> 7500	20	
CCCN(C)c1nc([C@@H](C)c2c(F)cccc2F)c(C)c(=O)[nH]1	> 20000	> 78000	350	975	> 20000	> 5.2	0.1	> 78000		0.4		120	> 78000		15000			> 78000		
Cc1c(N)nc(Nc2ccc(C#N)cc2)nc1[C@H](C)c1c(F)cccc1F	8	0.8	150	8	750	300000	0.04	7.1	90	20	300	0.3	31000	8	0.1	0.4	70	31	1	inhibition [20]: Active; selectivity ratio [24]: 10; inhibition [21]: Active; inhibition [22]: Active; inhibition [23]: Active
Cc1c(N)nc(Nc2ccc(C#N)cc2)nc1[C@@H](C)c1c(F)cccc1F	240	4500	> 15000	180	> 20000	40	0.3	6500				64	38000	4	1000	3	6	> 38000	1.3	
